Data as given in ChEMBL document CHEMBL1128440 (J Med Chem, 1995).

Key:
[1] = species on record: Rattus norvegicus; assay: Tissue biodistribution into estrogen-primed immature female rat liver at 3 hr time interval; type: ADME, organism-based; conditions: in vivo
Procedure, shortened: (§1)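 Immature female Sprague-Dawley rats (25 days old, ≈50 g, five per time point) primed with estradiol, 5 μg sc daily for 2 days in 50% ethanol/sunflower seed oil, used 24 h after the last injection. The 18F-labeled ligand was given iv by tail vein in 10% ethanol/saline. Decapitated at 1 or 3 h; blood and organs weighed and gamma-counted. Reported as %ID/g ± SD, n = 5.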

[2] = species on record: Rattus norvegicus; assay: Tissue biodistribution into estrogen-primed immature female rat liver at 1 hr blocked time interval; type: ADME, organism-based; conditions: in vivo; procedure, shortened: as §1
[3] = species on record: Rattus norvegicus; assay: Tissue biodistribution into estrogen-primed immature female rat bone at 3 hr time interval; type: ADME, organism-based, Bone element; conditions: in vivo; procedure, shortened: as §1
[4] = species on record: Rattus norvegicus; assay: Tissue biodistribution into estrogen-primed immature female rat brain at 1 hr time interval; type: ADME, organism-based; conditions: in vivo; procedure, shortened: as §1
[5] = species on record: Rattus norvegicus; assay: Tissue biodistribution into estrogen-primed immature female rat blood at 1 hr time interval; type: ADME, organism-based; conditions: in vivo; procedure, shortened: as §1
[6] = species on record: Rattus norvegicus; assay: Tissue biodistribution into estrogen-primed immature female rat kidney at 1 hr time interval; type: ADME, organism-based; conditions: in vivo; procedure, shortened: as §1
[7] = species on record: Rattus norvegicus; assay: Tissue biodistribution into estrogen-primed immature female rat uterus/muscle at 1 hr blocked time interval; type: ADME, organism-based; conditions: in vivo; procedure, shortened: as §1
[8] = species on record: Rattus norvegicus; assay: Tissue biodistribution into estrogen-primed immature female rat fat at 1 hr low time interval; type: ADME, organism-based, Adipose tissue; conditions: in vivo; procedure, shortened: as §1
[9] = species on record: Rattus norvegicus; assay: Tissue biodistribution into estrogen-primed immature female rat bone at 1 hr low time interval; type: ADME, organism-based, Bone element; conditions: in vivo; procedure, shortened: as §1
[10] = species on record: Rattus norvegicus; assay: Tissue biodistribution into estrogen-primed immature female rat uterus at 3 hr time interval; type: ADME, organism-based; conditions: in vivo; procedure, shortened: as §1
[11] = species on record: Rattus norvegicus; assay: Tissue biodistribution into estrogen-primed immature female rat lung at 1 hr low time interval; type: ADME, organism-based; conditions: in vivo; procedure, shortened: as §1
[12] = species on record: Rattus norvegicus; assay: Tissue biodistribution into estrogen-primed immature female rat kidney at 3 hr time interval; type: ADME, organism-based; conditions: in vivo; procedure, shortened: as §1
[13] = species on record: Rattus norvegicus; assay: Tissue biodistribution into estrogen-primed immature female rat liver at 1 hr low time interval; type: ADME, organism-based; conditions: in vivo; procedure, shortened: as §1
[14] = species on record: Rattus norvegicus; assay: Tissue biodistribution into estrogen-primed immature female rat brain at 3 hr time interval; type: ADME, organism-based; conditions: in vivo; procedure, shortened: as §1
[15] = target: T1, Progesterone receptor (Homo sapiens) (UniProt P06401); assay: Nonspecific binding affinity against progesterone receptor was estimated relative to compound R5020
T1 sequence (whole entry): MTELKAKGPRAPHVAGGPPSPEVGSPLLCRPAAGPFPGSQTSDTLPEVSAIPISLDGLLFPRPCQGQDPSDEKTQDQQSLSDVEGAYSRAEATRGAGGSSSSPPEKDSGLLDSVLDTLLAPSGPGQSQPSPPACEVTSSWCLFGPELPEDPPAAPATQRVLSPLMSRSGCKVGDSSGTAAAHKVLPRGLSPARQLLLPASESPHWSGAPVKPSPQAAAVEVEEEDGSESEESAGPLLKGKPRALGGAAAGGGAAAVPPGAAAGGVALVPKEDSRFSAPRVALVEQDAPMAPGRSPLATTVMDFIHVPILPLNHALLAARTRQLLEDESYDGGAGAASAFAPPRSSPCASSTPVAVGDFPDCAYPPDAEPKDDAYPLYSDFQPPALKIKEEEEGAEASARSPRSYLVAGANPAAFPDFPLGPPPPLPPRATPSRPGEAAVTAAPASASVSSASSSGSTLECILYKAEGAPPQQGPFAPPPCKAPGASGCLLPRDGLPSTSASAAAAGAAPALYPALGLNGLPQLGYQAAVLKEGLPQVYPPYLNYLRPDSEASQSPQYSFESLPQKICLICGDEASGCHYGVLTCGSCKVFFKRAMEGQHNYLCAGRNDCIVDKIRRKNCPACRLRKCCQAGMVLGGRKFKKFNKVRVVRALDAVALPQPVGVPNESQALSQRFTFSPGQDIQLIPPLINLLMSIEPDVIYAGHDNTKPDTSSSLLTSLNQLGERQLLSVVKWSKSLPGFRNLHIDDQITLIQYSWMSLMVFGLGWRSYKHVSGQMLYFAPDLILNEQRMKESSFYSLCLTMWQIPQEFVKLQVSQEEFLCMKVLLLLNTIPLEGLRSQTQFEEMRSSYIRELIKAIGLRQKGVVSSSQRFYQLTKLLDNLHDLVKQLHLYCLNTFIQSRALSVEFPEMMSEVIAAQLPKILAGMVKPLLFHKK

[16] = species on record: Rattus norvegicus; assay: Tissue biodistribution into estrogen-primed immature female rat uterus at 1 hr blocked time interval; type: ADME, organism-based; conditions: in vivo; procedure, shortened: as §1
[17] = species on record: Rattus norvegicus; assay: Tissue biodistribution into estrogen-primed immature female rat uterus at 1 hr time interval; type: ADME, organism-based; conditions: in vivo; procedure, shortened: as §1
[18] = species on record: Rattus norvegicus; assay: Tissue biodistribution into estrogen-primed immature female rat fat at 3 hr time interval; type: ADME, organism-based, Adipose tissue; conditions: in vivo; procedure, shortened: as §1
[19] = species on record: Rattus norvegicus; assay: Tissue biodistribution into estrogen-primed immature female rat ovaries at 1 hr blocked time interval; type: ADME, organism-based; conditions: in vivo; procedure, shortened: as §1
[20] = target: T1, Progesterone receptor (Homo sapiens); assay: Binding selectivity index as the ratio of RBA value to that of NSB value.
Procedure, shortened: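 BSI calculated as the ratio of RBA to NSB.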

[21] = species on record: Rattus norvegicus; assay: Tissue biodistribution into estrogen-primed immature female rat muscle at 1 hr low time interval; type: ADME, organism-based; conditions: in vivo; procedure, shortened: as §1
[22] = species on record: Rattus norvegicus; assay: Tissue biodistribution into estrogen-primed immature female rat muscle at 1 hr time interval; type: ADME, organism-based; conditions: in vivo; procedure, shortened: as §1
[23] = species on record: Rattus norvegicus; assay: Tissue biodistribution into estrogen-primed immature female rat kidney at 1 hr blocked time interval; type: ADME, organism-based; conditions: in vivo; procedure, shortened: as §1
[24] = species on record: Rattus norvegicus; assay: Tissue biodistribution into estrogen-primed immature female rat uterus/blood at 3 hr time interval; type: ADME, organism-based; conditions: in vivo; procedure, shortened: as §1
[25] = species on record: Rattus norvegicus; assay: Tissue biodistribution into estrogen-primed immature female rat uterus/muscle at 1 hr time interval; type: ADME, organism-based; conditions: in vivo
[26] = species on record: Rattus norvegicus; assay: Tissue biodistribution into estrogen-primed immature female rat ovaries at 1 hr time interval; type: ADME, organism-based, Female gonad; conditions: in vivo; procedure, shortened: as §1

## CC1(c2ccco2)O[C@@H]2CC3C4CCC5=CC(=O)CC[C@@H]5C4CC[C@]3(C)[C@]2(C(=O)CF)O1 (stereo partly specified)
[1]
  Injected dose/g: 1.61%
[2]
  Injected dose/g: 1.52%
[3]
  Injected dose/g: 1.51%
[4]
  Injected dose/g: 0.58%
[5]
  Injected dose/g: 0.32%
[6]
  Injected dose/g: 1.59%
[7]
  uterus/muscle ratio: 2.68
[8]
  Injected dose/g: 1.86%
[9]
  Injected dose/g: 0.84%
[10]
  Injected dose/g: 8.65%
[11]
  Injected dose/g: 1.23%
[12]
  Injected dose/g: 0.76%
[13]
  Injected dose/g: 0.68%
[14]
  Injected dose/g: 0.19%
[15]
  NSB: 1.09
[16]
  Injected dose/g: 1.43%
[17]
  Injected dose/g: 6.51%
[18]
  Injected dose/g: 4.16%
[19]
  Injected dose/g: 1.52%
[20]
  BSI: 159
[21]
  Injected dose/g: 0.25%
[22]
  Injected dose/g: 0.64%
[23]
  Injected dose/g: 1.84%
[24]
  uterus/blood ratio: 71.1
[25]
  Uterus to muscle uptake ratio: 12.07%
[26]
  Injected dose/g: 3.04%
